# Key:
# [1] = target: T1, D(2) dopamine receptor (Homo sapiens, UniProt P14416); experiment: Agonist activity at human recombinant D2 receptor expressed in HEK293 cells by FLIPR assay; type: functional, cell-based
# In short: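 Calcium flux (FLIPR) in HEK-293 cells coexpressing recombinant human D2L with chimeric Gqo5. Efficacy is the maximal response relative to 10 µM dopamine (100%). EC50 is the concentration giving half-maximal stimulation. Values are means (SEM, n ≥ 3).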
# [2] = target: T2, D(4) dopamine receptor (Homo sapiens, UniProt P21917); experiment: Displacement of [3H]A-369508 from human recombinant D4.4 receptor expressed in HEK293 cell membrane; type: cell membranes
# T2 sequence (P21917 whole entry): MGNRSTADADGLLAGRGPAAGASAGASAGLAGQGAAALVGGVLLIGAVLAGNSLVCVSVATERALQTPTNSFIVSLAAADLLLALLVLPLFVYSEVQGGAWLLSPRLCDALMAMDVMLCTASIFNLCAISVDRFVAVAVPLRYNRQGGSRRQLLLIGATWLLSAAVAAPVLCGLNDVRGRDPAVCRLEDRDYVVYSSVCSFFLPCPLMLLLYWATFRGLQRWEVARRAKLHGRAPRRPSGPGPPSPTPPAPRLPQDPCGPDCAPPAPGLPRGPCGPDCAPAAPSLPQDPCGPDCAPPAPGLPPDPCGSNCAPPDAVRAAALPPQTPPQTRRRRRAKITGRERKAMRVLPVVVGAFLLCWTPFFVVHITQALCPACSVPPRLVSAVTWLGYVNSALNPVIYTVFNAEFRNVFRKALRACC
# In short: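 Competition binding against the D4-selective agonist radioligand [3H]-A-369508, using membranes from HEK-293 cells engineered to express human D4.4. Mean values (SEM, n ≥ 4).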
# [3] = target: T1, D(2) dopamine receptor; experiment: Displacement of [125I]PIPAT from human recombinant D2L receptor expressed in HEK293 cells
# [4] = target: T1, D(2) dopamine receptor; experiment: Antagonist activity at human recombinant D2 receptor expressed in HEK293 cells by FLIPR assay; type: functional, cell-based
# [5] = target: T2, D(4) dopamine receptor; experiment: Activity at human recombinant D4.4 receptor expressed in HEK293 cells by FLIPR assay; type: functional, cell-based
# [6] = test system: Rattus norvegicus; experiment: Activity against penile erection in Wistar rat at 0.3 umol/kg, sc; type: functional
# In short: (§1)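 Male Wistar rats, dosed subcutaneously, were weighed and adapted to a red-lit testing room for 60 min; experiments ran between 9:00 a.m. and 3:00 p.m. Erections were counted by direct observation for 60 min after dosing. The share of animals with one or more erections was reported as incidence (percent), n = 8-30 rats.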
# [7] = test system: Rattus norvegicus; experiment: Activity against penile erection in Wistar rat at 0.1 umol/kg, sc; type: functional; in short: as §1
# T1 sequence (P14416 whole entry): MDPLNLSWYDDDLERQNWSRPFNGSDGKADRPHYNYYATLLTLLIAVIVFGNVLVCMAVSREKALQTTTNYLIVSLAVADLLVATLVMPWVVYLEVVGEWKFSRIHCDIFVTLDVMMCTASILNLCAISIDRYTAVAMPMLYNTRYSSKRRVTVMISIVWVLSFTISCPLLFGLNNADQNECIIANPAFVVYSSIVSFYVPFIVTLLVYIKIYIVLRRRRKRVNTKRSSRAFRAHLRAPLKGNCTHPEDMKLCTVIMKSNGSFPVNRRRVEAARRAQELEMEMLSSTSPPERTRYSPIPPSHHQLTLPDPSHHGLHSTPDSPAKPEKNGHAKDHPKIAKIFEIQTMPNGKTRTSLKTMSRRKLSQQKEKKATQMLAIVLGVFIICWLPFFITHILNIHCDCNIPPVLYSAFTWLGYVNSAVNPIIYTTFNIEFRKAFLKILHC
Structure (SMILES),EC50 [1],Ki [2],Ki [3],IC50 [4],EC50 [5],Activity [6],Activity [7]
CO/N=C(\CCN1CCN(c2ccccn2)CC1)c1cccc(C)c1,> 10000 nM,8 nM,68.4 nM,> 10000 nM,27.6 nM,,
CO/N=C(/c1ccc(Cl)cc1)C(CNOC)CN1CCN(c2ccccn2)CC1 (stereo not given),> 10000 nM,120 nM,164 nM,> 10000 nM,206 nM,,
CO/N=C(\CCN1CCN(c2ccccn2)CC1)c1cccc(F)c1,> 10000 nM,13.9 nM,101 nM,> 10000 nM,44.6 nM,,
CO/N=C(/c1ccc(Cl)cc1)C(C)CN1CCN(c2ccccn2)CC1 (stereo not given),> 10000 nM,346 nM,146 nM,> 10000 nM,459 nM,,
CO/N=C(/CCN1CCC(c2ccccn2)CC1)c1ccc(Cl)cc1,> 10000 nM,90 nM,19.4 nM,> 10000 nM,> 10000 nM,,
CO/N=C(\CCN1CCN(c2ccccn2)CC1)c1ccc(F)cc1,> 10000 nM,14.2 nM,168 nM,> 10000 nM,48.8 nM,50%,
CO/N=C(/c1ccc(Cl)cc1)C(O)CN1CCN(c2ccccn2)CC1 (stereo not given),> 10000 nM,150 nM,368 nM,> 10000 nM,22.6 nM,,
CN1CCc2cccc3c2[C@H]1Cc1ccc(O)c(O)c1-3 [APOMORPHINE],,,,,,,85%
CO/N=C(\CCN1CCN(c2ccccn2)CC1)c1ccccc1C,> 10000 nM,11.4 nM,112 nM,> 10000 nM,74 nM,,
CO/N=C(/CCN1CCN(c2ccccn2)CC1)c1ccc(Cl)c(Cl)c1,> 10000 nM,,,> 10000 nM,341 nM,,
CO/N=C(/CN1CCN(c2ccccn2)CC1)c1ccc(F)cc1,> 10000 nM,,,> 10000 nM,4290 nM,,
CCO/N=C(\CCN1CCN(c2ncccc2C#N)CC1)c1ccccc1,> 10000 nM,,,> 10000 nM,139 nM,,
CO/N=C(\CCN1CCN(c2ccccn2)CC1)c1cccc(Cl)c1,> 10000 nM,13.5 nM,98.7 nM,> 10000 nM,88.9 nM,,
C=CCO/N=C(\CCN1CCN(c2ccccn2)CC1)c1ccccc1,> 10000 nM,,,> 10000 nM,350 nM,,
CO/N=C(\CCN1CCC(c2ccccn2)CC1)c1ccc(Cl)cc1,> 10000 nM,134 nM,25.3 nM,> 10000 nM,195 nM,,
CO/N=C(\c1ccc(Cl)cc1)C(O)CN1CCN(c2ccccn2)CC1 (stereo not given),> 10000 nM,113 nM,995 nM,> 10000 nM,46 nM,,
CO/N=C(/CCN1CCN(c2ccccn2)CC1)c1cccnc1,> 10000 nM,130 nM,1820 nM,> 10000 nM,33.3 nM,,
N#Cc1cccnc1N1CCN(CC/C(=N\O)c2ccccc2)CC1,> 10000 nM,,,> 10000 nM,18 nM,,
CO/N=C(\CCN1CCN(c2ccccn2)CC1)c1ccc(Br)cc1,> 10000 nM,,,> 10000 nM,183 nM,,
Cc1ccccc1/C(CCN1CCN(c2ccccn2)CC1)=N/O,> 10000 nM,,,> 10000 nM,4.2 nM,,
CO/N=C(/CCN1CCN(c2ccccn2)CC1)c1cc(C)cc(C)c1,> 10000 nM,,,> 10000 nM,74.7 nM,,
O/N=C(\CN1CCN(c2ccccn2)CC1)c1ccc(F)cc1,> 10000 nM,,,> 10000 nM,26 nM,,
O/N=C(\CCN1CCN(c2ccccn2)CC1)c1cc(F)cc(F)c1,> 10000 nM,,,> 10000 nM,19.4 nM,,
CO/N=C(/c1cccnc1)C(O)CN1CCN(c2ccccn2)CC1 (stereo not given),> 10000 nM,,,> 10000 nM,123 nM,,
CO/N=C(\CCN1CCN(c2ccccn2)CC1)c1cccc(C#N)c1,> 10000 nM,,,> 10000 nM,63.7 nM,,
CO/N=C(\c1ccc(Cl)cc1)C(CN1CCN(c2ccccn2)CC1)OC (stereo not given),> 10000 nM,,,> 10000 nM,195 nM,,

# The next lines start with results.
EC50 [1],Ki [2],Ki [3],IC50 [4],EC50 [5],Structure (SMILES),Activity [6],Activity [7]
> 10000 nM,11.6 nM,60.9 nM,> 10000 nM,98 nM,CO/N=C(/CCN1CCN(c2ccccn2)CC1)c1ccc(Cl)c(C)c1,,
> 10000 nM,,,> 10000 nM,,"Cc1cccc(C(=O)NCN2CCN(c3ccccc3C#N)CC2)c1 [PD-168,077]",79%,
> 10000 nM,38 nM,128 nM,> 10000 nM,28.5 nM,CCO/N=C(\CCN1CCN(c2ccccn2)CC1)c1ccccc1,55%,
> 10000 nM,6.3 nM,225 nM,> 10000 nM,46.7 nM,CO/N=C(/CCN1CCN(c2ccccn2)CC1)c1cc(F)cc(F)c1,,
> 10000 nM,67.1 nM,76.5 nM,> 10000 nM,333 nM,CO/N=C(\CCN1CCN(c2ccccn2)CC1C)c1ccc(Cl)cc1 (stereo not given),,
> 10000 nM,88 nM,140 nM,> 10000 nM,33 nM,N#CCO/N=C(\CCN1CCN(c2ccccn2)CC1)c1ccccc1,,
> 10000 nM,32.1 nM,68 nM,> 10000 nM,61 nM,CO/N=C(/CCN1CCN(c2ccccn2)CC1)c1cccc(C)c1,,
> 10000 nM,53.3 nM,221 nM,> 10000 nM,13.6 nM,CO/N=C(/CCN1CCN(c2ccccn2)CC1)c1ccc(F)cc1,,
> 10000 nM,168 nM,257 nM,> 10000 nM,81.8 nM,CCO/N=C(\CCN1CCN(c2nccs2)CC1)c1ccccc1,,
> 10000 nM,2050 nM,2530 nM,> 10000 nM,43.8 nM,CO/N=C(\CN1CCN(c2ccccn2)CC1)c1ccc(F)cc1,77%,
> 10000 nM,,,> 10000 nM,56.6 nM,CO/N=C(/CCN1CCN(c2ccccn2)CC1)c1ccc(Cl)cc1,,
> 10000 nM,,,> 10000 nM,82 nM,CO/N=C(/CCN1CCN(c2ccccn2)CC1)c1ccc(Br)cc1,,
> 10000 nM,,,> 10000 nM,19.2 nM,Cc1ccc(O)c(/C(CCN2CCN(c3ccccn3)CC2)=N/O)c1,,
> 10000 nM,6.4 nM,46.6 nM,> 10000 nM,60.2 nM,CO/N=C(/CCN1CCN(c2ccccn2)CC1)c1cccc(F)c1,,
> 10000 nM,20.1 nM,125 nM,> 10000 nM,27.5 nM,CO/N=C(/CCN1CCN(c2ccccn2)CC1)c1cccc(C#N)c1,,
> 10000 nM,,,> 10000 nM,601 nM,CO/N=C(/CCN1CCN(c2ccccc2OC(C)C)CC1)c1ccc(F)cc1,,
> 10000 nM,,,> 10000 nM,253 nM,CCO/N=C(\CCN1CCN(c2ncccc2C)CC1)c1ccccc1,,
> 10000 nM,6.4 nM,64.5 nM,> 10000 nM,542 nM,CO/N=C(\CCN1CCN(c2ccccn2)CC1)c1ccc(Cl)c(Cl)c1,76%,
> 10000 nM,,,> 10000 nM,> 10000 nM,O/N=C(/CN1CCN(c2ccccn2)CC1)c1ccc(F)cc1,,

# Source: ChEMBL document CHEMBL1145336, “1-aryl-3-(4-pyridine-2-ylpiperazin-1-yl)propan-1-one oximes as potent dopamine D4 receptor agonists for the treatment of erectile dysfunction” (J Med Chem, 2006)
